Data: ChEMBL document CHEMBL4828755, “A sulfonyl fluoride derivative inhibits EGFRL858R/T790M/C797S by covalent modification of the catalytic lysine” (Eur J Med Chem, 2021)
Active and inactive are the calls of the source. The rule behind the calls is not given here.

Experiments:
[1] = biological target: Fibroblast growth factor receptor 4 (Homo sapiens) (UniProt P22455); test: Inhibition of His-tagged human recombinant FGFR4 ([…] residues) expressed in baculovirus expression system at 100 to 1000 nM by Z'-LYTE assay; conditions: dose 100-1000 nM
Outline: (§1)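 Z'-LYTE FRET kinase panel; phosphorylation of a reference peptide measured with ATP at each enzyme's Km. Compounds tested in 1% DMSO at 0.1 and/or 1 μM. Values are means of two independent experiments with standard deviations.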

[2] = system: Epidermal growth factor receptor (Homo sapiens), P00533 [UNDEFINED MUTATION]; test: Inhibition of EGFR del19/T790M/C797S triple mutant (unknown origin) using fluoresceine-labelled poly-GT peptide as substrate up to 10 uM preincubated with enzyme for 3 hrs followed by substrate and ATP addition by TR-FRET assay; conditions: dose microM <=10, time 3.0 hrs
[3] = biological target: Tyrosine-protein kinase JAK1 (Homo sapiens) (UniProt P23458); test: Inhibition of GST-tagged human recombinant JAK1 (866 to 1154 residues) expressed in baculovirus expression system at 100 to 1000 nM by Z'-LYTE assay; conditions: dose 100-1000 nM
Tyrosine-protein kinase JAK1 (Homo sapiens), sequence (P23458 whole entry, the tested form may be a part): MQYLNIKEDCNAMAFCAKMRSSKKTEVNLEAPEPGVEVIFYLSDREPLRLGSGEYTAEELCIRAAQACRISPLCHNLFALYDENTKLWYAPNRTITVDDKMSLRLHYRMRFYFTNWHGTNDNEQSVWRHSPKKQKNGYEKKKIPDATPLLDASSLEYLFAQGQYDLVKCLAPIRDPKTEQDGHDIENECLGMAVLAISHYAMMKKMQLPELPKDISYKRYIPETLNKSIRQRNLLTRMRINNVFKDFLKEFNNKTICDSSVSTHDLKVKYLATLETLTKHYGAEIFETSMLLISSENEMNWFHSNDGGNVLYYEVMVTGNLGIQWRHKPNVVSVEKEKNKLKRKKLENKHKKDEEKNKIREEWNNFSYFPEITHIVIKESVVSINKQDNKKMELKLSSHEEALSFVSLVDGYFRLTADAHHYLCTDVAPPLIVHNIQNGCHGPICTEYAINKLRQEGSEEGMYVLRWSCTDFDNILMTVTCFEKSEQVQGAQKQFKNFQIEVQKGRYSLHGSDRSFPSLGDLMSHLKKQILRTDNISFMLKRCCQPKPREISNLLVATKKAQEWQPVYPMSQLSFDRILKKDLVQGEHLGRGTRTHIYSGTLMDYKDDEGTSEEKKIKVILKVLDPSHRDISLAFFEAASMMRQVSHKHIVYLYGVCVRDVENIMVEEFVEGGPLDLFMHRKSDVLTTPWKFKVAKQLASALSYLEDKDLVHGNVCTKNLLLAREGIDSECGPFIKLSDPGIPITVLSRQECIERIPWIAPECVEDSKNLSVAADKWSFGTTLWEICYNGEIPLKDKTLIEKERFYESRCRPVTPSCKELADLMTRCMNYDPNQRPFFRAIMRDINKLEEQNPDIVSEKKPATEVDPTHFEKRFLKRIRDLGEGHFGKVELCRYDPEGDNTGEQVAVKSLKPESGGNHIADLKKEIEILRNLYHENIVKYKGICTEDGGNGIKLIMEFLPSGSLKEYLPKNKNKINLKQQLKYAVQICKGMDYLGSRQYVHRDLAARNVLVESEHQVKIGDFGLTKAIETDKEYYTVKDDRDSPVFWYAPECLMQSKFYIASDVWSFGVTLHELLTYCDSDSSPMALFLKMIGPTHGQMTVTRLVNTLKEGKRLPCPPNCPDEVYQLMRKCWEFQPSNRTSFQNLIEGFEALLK

[4] = biological target: Mitogen-activated protein kinase 3 (Homo sapiens) (UniProt P27361); test: Inhibition of GST-tagged human full length recombinant ERK1 expressed in Escherichia coli at 100 to 1000 nM by Z'-LYTE assay; conditions: dose 100-1000 nM
Mitogen-activated protein kinase 3 (Homo sapiens), sequence (P27361 whole entry, the tested form may be a part): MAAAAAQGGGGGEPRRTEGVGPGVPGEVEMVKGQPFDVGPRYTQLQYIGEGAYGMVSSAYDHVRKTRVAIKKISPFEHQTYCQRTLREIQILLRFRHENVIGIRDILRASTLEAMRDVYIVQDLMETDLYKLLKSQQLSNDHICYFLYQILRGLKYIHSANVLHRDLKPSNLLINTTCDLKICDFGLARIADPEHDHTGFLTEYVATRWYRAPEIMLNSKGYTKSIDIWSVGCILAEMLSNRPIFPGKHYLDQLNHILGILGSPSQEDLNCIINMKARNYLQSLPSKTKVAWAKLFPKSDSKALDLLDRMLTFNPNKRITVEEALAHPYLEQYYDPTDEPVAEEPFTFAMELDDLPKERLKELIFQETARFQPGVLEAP

[5] = biological target: Vascular endothelial growth factor receptor 2 (Homo sapiens) (UniProt P35968); test: Inhibition of His-tagged human recombinant VEGFR2 (789 to 1356 residues) expressed in baculovirus expression system at 100 to 1000 nM by Z'-LYTE assay; conditions: dose 100-1000 nM; outline: as §1
Vascular endothelial growth factor receptor 2 (Homo sapiens), sequence (P35968 whole entry, the tested form may be a part): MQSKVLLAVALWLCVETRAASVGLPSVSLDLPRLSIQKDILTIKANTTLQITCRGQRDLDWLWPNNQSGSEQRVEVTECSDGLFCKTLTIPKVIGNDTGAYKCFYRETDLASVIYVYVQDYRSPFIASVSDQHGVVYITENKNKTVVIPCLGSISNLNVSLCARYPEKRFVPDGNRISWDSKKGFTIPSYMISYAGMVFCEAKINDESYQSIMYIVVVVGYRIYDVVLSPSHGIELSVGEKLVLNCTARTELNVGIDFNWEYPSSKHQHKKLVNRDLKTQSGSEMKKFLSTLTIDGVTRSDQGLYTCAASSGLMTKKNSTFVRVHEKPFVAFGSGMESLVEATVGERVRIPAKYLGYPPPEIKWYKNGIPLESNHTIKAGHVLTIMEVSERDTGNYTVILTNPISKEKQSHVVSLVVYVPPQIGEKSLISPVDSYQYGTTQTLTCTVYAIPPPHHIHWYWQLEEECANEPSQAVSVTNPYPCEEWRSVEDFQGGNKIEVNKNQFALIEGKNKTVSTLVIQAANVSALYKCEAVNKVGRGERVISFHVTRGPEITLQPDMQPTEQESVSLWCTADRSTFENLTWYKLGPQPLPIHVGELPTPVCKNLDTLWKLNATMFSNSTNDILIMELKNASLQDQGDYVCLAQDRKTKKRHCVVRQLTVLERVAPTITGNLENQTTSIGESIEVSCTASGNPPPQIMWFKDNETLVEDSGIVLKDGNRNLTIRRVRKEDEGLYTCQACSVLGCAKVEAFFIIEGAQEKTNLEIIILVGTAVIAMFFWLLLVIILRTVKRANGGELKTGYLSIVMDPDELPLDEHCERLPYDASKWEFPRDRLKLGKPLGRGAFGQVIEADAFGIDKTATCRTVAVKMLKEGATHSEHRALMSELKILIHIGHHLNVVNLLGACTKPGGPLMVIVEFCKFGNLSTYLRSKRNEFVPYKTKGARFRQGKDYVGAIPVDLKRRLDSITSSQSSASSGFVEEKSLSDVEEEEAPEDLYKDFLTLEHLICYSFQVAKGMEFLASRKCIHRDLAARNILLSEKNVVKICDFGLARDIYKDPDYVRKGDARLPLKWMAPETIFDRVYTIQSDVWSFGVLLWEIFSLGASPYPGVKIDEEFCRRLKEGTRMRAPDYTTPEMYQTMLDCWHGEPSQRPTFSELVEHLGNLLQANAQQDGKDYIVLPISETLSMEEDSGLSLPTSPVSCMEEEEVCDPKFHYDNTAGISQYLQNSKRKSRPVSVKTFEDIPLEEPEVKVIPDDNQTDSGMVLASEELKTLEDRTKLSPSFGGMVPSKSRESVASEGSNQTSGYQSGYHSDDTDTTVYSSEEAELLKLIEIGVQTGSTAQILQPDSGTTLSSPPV

[6] = biological target: Tyrosine-protein kinase JAK1 (Homo sapiens) (UniProt P23458); test: Inhibition of GST-tagged human recombinant JAK1 (866 to 1154 residues) expressed in baculovirus expression system at 1 uM by Z'-LYTE assay; outline: as §1
[7] = biological target: Proto-oncogene tyrosine-protein kinase Src (Homo sapiens) (UniProt P12931); test: Inhibition of C-terminal His-tagged human recombinant SRC expressed in baculovirus expression system at 1 uM by Z'-LYTE assay; outline: as §1
Proto-oncogene tyrosine-protein kinase Src (Homo sapiens), sequence (P12931 2-536 limits assumed): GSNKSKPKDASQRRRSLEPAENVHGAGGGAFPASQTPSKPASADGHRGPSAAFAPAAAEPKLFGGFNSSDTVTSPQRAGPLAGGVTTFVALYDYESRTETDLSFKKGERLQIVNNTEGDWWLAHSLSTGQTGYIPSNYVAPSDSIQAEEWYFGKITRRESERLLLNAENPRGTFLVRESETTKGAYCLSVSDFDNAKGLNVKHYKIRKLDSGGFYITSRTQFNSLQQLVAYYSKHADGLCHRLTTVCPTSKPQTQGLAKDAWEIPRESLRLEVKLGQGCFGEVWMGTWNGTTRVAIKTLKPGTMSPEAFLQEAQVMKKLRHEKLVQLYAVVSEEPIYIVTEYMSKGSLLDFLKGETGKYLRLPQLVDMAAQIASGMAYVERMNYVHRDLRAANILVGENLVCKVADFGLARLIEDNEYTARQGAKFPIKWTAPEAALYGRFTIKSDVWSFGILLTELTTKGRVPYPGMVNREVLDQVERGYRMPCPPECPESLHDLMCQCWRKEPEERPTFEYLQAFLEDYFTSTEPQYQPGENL

[8] = biological target: T1, Epidermal growth factor receptor (Homo sapiens, UniProt P00533); type: ADME
[9] = system: Epidermal growth factor receptor (Homo sapiens), P00533 [L858R,T790M,C797S]; test: (§2) Covalent binding affinity to recombinant EGFR L858R/T790M/C797S triple mutant (unknown origin) assessed as Lys745 sulfonylation in tryptic digested peptide IPVAIK745ELR at enzyme:compound molar concentration ratio of 1:5 incubated for 1 hr and measured following tryptic digestion by LC-HRMS analysis
Outline: (§3)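 Recombinant triple-mutant EGFR co-incubated with inhibitor at 1:5 molar ratio for 1 h in Kinase Buffer A (50 mM HEPES pH 7.5, 10 mM MgCl2, 1 mM EGTA, 0.01% Brij-35); DMSO vehicle control. Reduced with DTT (15 min, 60°C), alkylated with iodoacetamide, trypsin-digested overnight at 37°C (1:10 trypsin:protein), C18 cleanup, analysed by LC-HRMS in ESI positive mode.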

[10] = biological target: AMP-activated protein kinase, AMPK (Homo sapiens) (UniProt P54646+O43741+P54619+Q9UGJ0+Q9Y478+Q13131+Q9UGI9); test: Inhibition of human recombinant AMPK at 1 uM by Z'-LYTE assay; type: protein-complex assay; outline: as §1
[11] = biological target: Epidermal growth factor receptor (Homo sapiens, UniProt P00533, C797S/L858R/T790M); test: Inhibition of EGFR L858R/T790M/C797S triple mutant (unknown origin) using […] preincubated with enzyme and ATP at Km for 3 hrs followed by substrate addition and measured after 1 hr by TR-FRET assay
[12] = biological target: Vascular endothelial growth factor receptor 2 (Homo sapiens) (UniProt P35968); test: Inhibition of His-tagged human recombinant VEGFR2 (789 to 1356 residues) expressed in baculovirus expression system at 1 uM by Z'-LYTE assay; outline: as §1
[13] = system: Epidermal growth factor receptor (Homo sapiens), P00533 [L858R,T790M,C797S]; test: Inhibition of EGFR L858R/T790M/C797S triple mutant (unknown origin) expressed in mouse Ba/F3 cells assessed as inhibition of EGF-stimulated receptor phosphorylation at 1 uM incubated for 4 hrs followed by washing with buffer solution and later incubation in drug-free medium for 2 to 8 hrs followed by EGF stimulation by western blot analysis; type: cell-based; conditions: BaF3
Outline: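 Ba/F3 cells expressing EGFR L858R/T790M/C797S exposed to 1 μM for 4 h, washed extensively with PBS, and allowed to recover in fresh drug-free medium for 2, 4 or 8 h. Cells then stimulated with 100 ng/ml EGF for 10 min. pEGFR (Tyr1068), total EGFR and actin detected by western blot.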

[14] = biological target: Mitogen-activated protein kinase 3 (Homo sapiens) (UniProt P27361); test: Inhibition of GST-tagged human full length recombinant ERK1 expressed in Escherichia coli at 1 uM by Z'-LYTE assay; outline: as §1
[15] = biological target: T1, Epidermal growth factor receptor; type: ADME; remark: listed apart in the source
[16] = biological target: Mitogen-activated protein kinase 14 (Homo sapiens) (UniProt Q16539); test: Inhibition of GST-tagged human full length recombinant p38 alpha expressed in Escherichia coli at 1 uM by Z'-LYTE assay; outline: as §1
Mitogen-activated protein kinase 14 (Homo sapiens), sequence (Q16539 whole entry, the tested form may be a part): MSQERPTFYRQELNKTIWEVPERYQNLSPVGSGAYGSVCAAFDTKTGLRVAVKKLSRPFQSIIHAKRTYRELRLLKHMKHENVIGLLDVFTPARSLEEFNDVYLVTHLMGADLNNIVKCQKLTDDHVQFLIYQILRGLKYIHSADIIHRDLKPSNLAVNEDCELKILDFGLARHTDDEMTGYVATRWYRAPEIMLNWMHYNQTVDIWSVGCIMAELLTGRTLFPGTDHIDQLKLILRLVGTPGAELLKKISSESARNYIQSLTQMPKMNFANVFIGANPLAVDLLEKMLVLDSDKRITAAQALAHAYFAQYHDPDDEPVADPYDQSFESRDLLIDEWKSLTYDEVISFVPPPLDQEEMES

[17] = biological target: Platelet-derived growth factor receptor alpha (Homo sapiens) (UniProt P16234); test: Inhibition of GST-tagged human recombinant PDGFR alpha (550 to 1089 residues) expressed in baculovirus expression system at 1 uM by Z'-LYTE assay; outline: as §1
Platelet-derived growth factor receptor alpha (Homo sapiens), sequence (P16234 whole entry, the tested form may be a part): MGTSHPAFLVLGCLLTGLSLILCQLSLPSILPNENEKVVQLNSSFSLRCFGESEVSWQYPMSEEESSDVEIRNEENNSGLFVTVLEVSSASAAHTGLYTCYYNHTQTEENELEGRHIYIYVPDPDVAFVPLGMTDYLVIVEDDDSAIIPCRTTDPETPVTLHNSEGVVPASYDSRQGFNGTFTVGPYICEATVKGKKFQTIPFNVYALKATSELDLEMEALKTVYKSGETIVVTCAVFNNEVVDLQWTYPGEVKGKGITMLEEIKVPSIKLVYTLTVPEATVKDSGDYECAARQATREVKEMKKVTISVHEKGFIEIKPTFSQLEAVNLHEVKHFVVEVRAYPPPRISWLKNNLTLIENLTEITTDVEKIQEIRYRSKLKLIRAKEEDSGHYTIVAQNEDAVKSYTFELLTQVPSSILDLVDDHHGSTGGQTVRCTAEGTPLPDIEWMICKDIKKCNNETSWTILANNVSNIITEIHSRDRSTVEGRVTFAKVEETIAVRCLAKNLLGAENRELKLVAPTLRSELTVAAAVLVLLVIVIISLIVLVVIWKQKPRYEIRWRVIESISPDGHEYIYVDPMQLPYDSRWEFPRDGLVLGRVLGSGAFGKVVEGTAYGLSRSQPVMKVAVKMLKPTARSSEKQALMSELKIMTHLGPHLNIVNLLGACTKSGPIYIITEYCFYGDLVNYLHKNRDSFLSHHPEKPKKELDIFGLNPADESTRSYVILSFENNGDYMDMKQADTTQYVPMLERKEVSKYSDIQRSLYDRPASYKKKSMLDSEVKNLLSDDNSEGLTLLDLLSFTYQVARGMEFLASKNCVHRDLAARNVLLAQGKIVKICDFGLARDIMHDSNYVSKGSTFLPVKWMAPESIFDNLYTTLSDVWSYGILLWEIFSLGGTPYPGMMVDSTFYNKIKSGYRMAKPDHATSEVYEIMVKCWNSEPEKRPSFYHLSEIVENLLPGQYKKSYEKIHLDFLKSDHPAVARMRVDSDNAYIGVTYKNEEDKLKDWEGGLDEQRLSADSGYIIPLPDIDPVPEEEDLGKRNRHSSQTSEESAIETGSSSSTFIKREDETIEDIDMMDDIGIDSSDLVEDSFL

[18] = system: Epidermal growth factor receptor (Homo sapiens), P00533 [L858R,T790M,C797S]; test: as §2, with “isotopic profiling” for “LC-HRMS”; outline: as §3
[19] = biological target: Tyrosine-protein kinase Blk (Homo sapiens) (UniProt P51451); test: Inhibition of His-tagged human full length recombinant BLK expressed in baculovirus expression system at 1 uM by Z'-LYTE assay; outline: as §1

Structure (SMILES)	inhibition [1]	inhibition [2]	inhibition [3]	inhibition [4]	inhibition [5]	inhibition [6]	inhibition [7] [%]	IC50 [8] [nM]	Activity [9]	inhibition [10] [%]	IC50 [11] [nM]	inhibition [12] [%]	inhibition [13]	inhibition [14] [%]	IC50 [15] [nM]	inhibition [16] [%]	inhibition [17] [%]	Activity [18]	inhibition [19] [%]
C#CCNC(=O)c1cc(Nc2cc(C3CC3)[nH]n2)nc(N2CCN(Cc3ccc(S(=O)(=O)F)cc3)CC2)n1	inactive	inactive	inactive	inactive	inactive	–	–	–	–	–	–	–	–	–	–	–	–	–	–
COc1cc(N2CCN(C(C)=O)CC2)ccc1Nc1ncc(Cl)c(Nc2ccc(NCc3ccc(S(=O)(=O)F)cc3)cc2)n1	–	–	–	–	–	Active	100	210	Active	100	2.8	< 25	inactive	< 25	30	< 25	< 25	Active	100
